The values that follow come from ChEMBL document CHEMBL3526055, “Human metabolism of lapatinib, a dual kinase inhibitor: implications for hepatotoxicity” (Drug Metab Dispos, 2012).

What all share (type): ADME, organism-based
Data set [1] has as its system Plasma. Kind of data set: Drug level in healthy human plasma treated with [14C]lapatinib at 250 mg, po administered as single dose by LC-MS/MS method. The note with it: in vivo. Put shortly:
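Healthy volunteers (n=6) received a single 250 mg oral aqueous suspension of unlabeled plus [14C]-drug (89.1 μCi), fasted 10 h predose to ~4 h postdose. Samples were collected for 168 h. Plasma was extracted from 25 µl by protein precipitation with an isotope-labeled internal standard and quantified by validated LC/MS/MS over 5 to 5000 ng/ml. Medians were reported.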

A short description of data set [2]: Drug level in healthy human feces treated with [14C]lapatinib at 250 mg, po administered as single dose by LC-MS/MS method. Conditions: in vivo.
Data set [3] relates to Plasma. Kind of data set: Drug metabolism in healthy human plasma assessed as 5-(4-(3-chloro-4-(3-fluorobenzyloxy)phenylamino)quinazolin-6-yl)furan-2-carboxylic acid formation at 250 mg, po administered as single dose by LC-MS/MS method. Conditions: in vivo. Put shortly:
(§1)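 Pooled plasma from subjects given a single 250 mg oral [14C] suspension was extracted (>90% recovery) and run on a C18 HPLC column at 45 °C. Positive-ion ESI single-quadrupole LC/MS used full scan m/z 100 to 900, with UV at 277 nm. Faeces were extracted with ethanol:acetonitrile:sample (3:3:1) for radio-HPLC profiling with off-line LSC fractions and nanoelectrospray MS.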

Data set [4] deals with Plasma. Briefly: Drug metabolism in healthy human plasma assessed as N-(3-chloro-4-(3-fluorobenzyloxy)phenyl)-6-(5-((hydroxy(2-(methylsulfonyl)ethyl)amino)methyl)furan-2-yl)quinazolin-4-amine formation at 250 mg, po administered as single dose by LC-MS/MS method. The note with it: in vivo. The method, boiled down:
as §1

Data set [5] is described as follows: Total drug recovery in healthy male human at 250 mg, po administered as single dose. Conditions: in vivo, read-out: Drug recovery. The method, boiled down:
(§2)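 Six healthy subjects (3 male, 3 female) received a single 250 mg oral [14C] suspension. Urine was collected in intervals and faeces were collected up to 168 h postdose. Faeces were homogenized as a water slurry and triplicate ~0.2 g aliquots combusted. Urine and plasma were counted directly by LSC with quench and background correction. Results are reported as median % of dose.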

A short description of data set [6]: Drug recovery in healthy human urine at 250 mg, po administered as single dose. The note with it: read-out: Drug recovery. The method, boiled down:
as §2

For data set [7], the system named is Plasma. Kind of data set: Drug metabolism in healthy human plasma assessed as 5-(4-(3-chloro-4-(3-fluorobenzyloxy)phenylamino)quinazolin-6-yl)furan-2-carbaldehyde formation at 250 mg, po administered as single dose by LC-MS/MS method. The note with it: in vivo. The method, boiled down:
as §1

The test system of data set [8] is Plasma. Kind of data set: Drug metabolism in healthy human plasma assessed as 4-(3-chloro-4-hydroxyphenylamino)-6-(5-((2-(methylsulfonyl)ethylamino)methyl)furan-2-yl)quinazolin-2-ol formation at 250 mg, po administered as single dose by LC-MS/MS method. Conditions: in vivo. Put shortly: as §1
A further data set deals with Homo sapiens. Kind of data set: Total drug recovery in healthy human at 250 mg, po administered as single dose after 0 to 168 hrs. The note with it: in vivo. The method, boiled down: as §2
The nature of data set [9]: Drug recovery in healthy human urine at 250 mg, po administered as single dose after 0 to 120 hrs. Conditions: read-out: Drug recovery. The method, boiled down: as §2
Data set [10] in a line: Drug recovery in healthy human feces at 250 mg, po administered as single dose after 0 to 96 hrs. The note with it: read-out: Drug recovery. Put shortly: as §2
Data set [11] concerns Plasma. Kind of data set: Drug metabolism in healthy human plasma assessed as (Z)-5-(4-(3-chloro-4-(3-fluorobenzyloxy)phenylamino)quinazolin-6-yl)furan-2-carbaldehyde oxime formation at 250 mg, po administered as single dose by LC-MS/MS method. The note with it: in vivo. The method, boiled down:
as §1

The nature of data set [12]: Drug recovery in healthy human urine at 250 mg, po administered as single dose after 0 to 72 hrs. The note with it: read-out: Drug recovery. The method, boiled down:
as §2

Data set [13] is described as follows: Drug metabolism in healthy human feces assessed as 6-(5-(aminomethyl)furan-2-yl)-N-(3-chloro-4-(3-fluorobenzyloxy)phenyl)quinazolin-4-amine formation at 250 mg, po administered as single dose by LC-MS/MS method. The note with it: in vivo. The method, boiled down: as §1
Data set [14] can be described thus: Drug recovery in healthy female human feces at 250 mg, po administered as single dose. The note with it: read-out: Drug recovery. The method, boiled down: as §2
Data set [15] is described as follows: Drug recovery in healthy human urine at 250 mg, po administered as single dose after 0 to 168 hrs. Conditions: read-out: Drug recovery. The method, boiled down: as §2
Data set [16] can be described thus: Drug level in healthy human feces at 250 mg, po administered as single dose by LC-MS/MS method. Conditions: read-out: Drug uptake.
A short description of data set [17]: Drug recovery in healthy human urine at 250 mg, po administered as single dose after 0 to 144 hrs. Conditions: read-out: Drug recovery. The method, boiled down:
as §2

Data set [18] is described as follows: Drug recovery in healthy human urine at 250 mg, po administered as single dose after 0 to 48 hrs. The note with it: read-out: Drug recovery. Put shortly:
as §2

Data set [19] can be described thus: Drug recovery in healthy female human urine at 250 mg, po administered as single dose. The note with it: read-out: Drug recovery. Put shortly: as §2
The nature of data set [20]: Total drug recovery in healthy human at 250 mg, po administered as single dose. The note with it: in vivo, read-out: Drug recovery. The method, boiled down:
as §2

A short description of data set [21]: Drug recovery in healthy male human urine at 250 mg, po administered as single dose. Conditions: read-out: Drug recovery. Put shortly:
as §2

A short description of data set [22]: Total drug recovery in healthy female human at 250 mg, po administered as single dose. Conditions: in vivo, read-out: Drug recovery. The method, boiled down: as §2
Data set [23] is described as follows: Drug recovery in healthy human feces at 250 mg, po administered as single dose after 0 to 72 hrs. Conditions: read-out: Drug recovery. Put shortly:
as §2

Data set [24] concerns Plasma. Briefly: Drug metabolism in healthy human plasma assessed as N-((5-(4-(3-chloro-4-(3-fluorobenzyloxy)phenylamino)quinazolin-6-yl)furan-2-yl)methylene)-2-(methylsulfonyl)ethanamine oxide formation at 250 mg, po administered as single dose by LC-MS/MS method. The note with it: in vivo. The method, boiled down: as §1
Data set [25] concerns Plasma. Kind of data set: Drug metabolism in healthy human plasma assessed as 1-(5-(4-(3-chloro-4-(3-fluorobenzyloxy)phenylamino)quinazolin-6-yl)furan-2-yl)-N-(2-(methylsulfonyl)ethylidene)methanamine oxide formation at 250 mg, po administered as single dose by LC-MS/MS method. Conditions: in vivo. Put shortly:
as §1

Data set [26] is described as follows: Drug recovery in healthy male human feces at 250 mg, po administered as single dose. Conditions: read-out: Drug recovery. The method, boiled down: as §2
Data set [27] can be described thus: Drug recovery in healthy human feces at 250 mg, po administered as single dose after 0 to 144 hrs. Conditions: read-out: Drug recovery. Put shortly:
as §2

For data set [28], the system named is Plasma. Kind of data set: Drug metabolism in healthy human plasma assessed as 2-chloro-4-(6-(5-((2-(methylsulfonyl)ethylamino)methyl)furan-2-yl)quinazolin-4-ylamino)phenol formation at 250 mg, po administered as single dose by LC-MS/MS method. The note with it: in vivo. The method, boiled down:
as §1

Data set [29] in a line: Drug recovery in healthy human feces at 250 mg, po administered as single dose after 0 to 120 hrs. Conditions: read-out: Drug recovery. Put shortly: as §2
A short description of data set [30]: Drug recovery in healthy human feces at 250 mg, po administered as single dose after 0 to 48 hrs. Conditions: read-out: Drug recovery. Put shortly:
as §2

The test system of data set [31] is Plasma. Kind of data set: Drug recovery in healthy human plasma at 250 mg, po administered as single dose. Conditions: in vivo.
A short description of data set [32]: Drug recovery in healthy human feces at 250 mg, po administered as single dose after 0 to 24 hrs. Conditions: read-out: Drug recovery. The method, boiled down:
as §2

Data set [33] has as its system Plasma. Kind of data set: Drug metabolism in healthy human plasma assessed as (E)-5-(4-(3-chloro-4-(3-fluorobenzyloxy)phenylamino)quinazolin-6-yl)furan-2-carbaldehyde oxime formation at 250 mg, po administered as single dose by LC-MS/MS method. The note with it: in vivo. Put shortly:
as §1

Data set [34] in a line: Drug recovery in healthy human feces at 250 mg, po administered as single dose after 0 to 168 hrs. Conditions: read-out: Drug recovery. The method, boiled down: as §2
The nature of data set [35]: Drug recovery in healthy human urine at 250 mg, po administered as single dose after 0 to 96 hrs. Conditions: read-out: Drug recovery. The method, boiled down:
as §2

Data set [36] can be described thus: Drug recovery in healthy human urine at 250 mg, po administered as single dose after 0 to 24 hrs. The note with it: read-out: Drug recovery. The method, boiled down: as §2

Some results are limits rather than exact numbers.

In the case of `CS(=O)(=O)CC/[N+]([O-])=C/c1ccc(-c2ccc3ncnc(Nc4ccc(OCc5cccc(F)c5)c(Cl)c4)c3c2)o1`, the Drug metabolism result in the data set on Plasma [1] is “metabolite_detected”.

As to `CS(=O)(=O)C/C=[N+](/[O-])Cc1ccc(-c2ccc3ncnc(Nc4ccc(OCc5cccc(F)c5)c(Cl)c4)c3c2)o1`, the Drug metabolism result in the data set on Plasma [1] was “metabolite_detected”.

Regarding `CS(=O)(=O)CCN(O)Cc1ccc(-c2ccc3ncnc(Nc4ccc(OCc5cccc(F)c5)c(Cl)c4)c3c2)o1`, the Drug metabolism entry with Plasma [1] is recorded as “metabolite_detected”.

For `O=Cc1ccc(-c2ccc3ncnc(Nc4ccc(OCc5cccc(F)c5)c(Cl)c4)c3c2)o1`, the Drug metabolism entry in the data set with Plasma [1] is “metabolite_detected”.

Consider `O/N=C/c1ccc(-c2ccc3ncnc(Nc4ccc(OCc5cccc(F)c5)c(Cl)c4)c3c2)o1`, for which the Drug metabolism result in the data set on Plasma [1] is reported as “metabolite_detected”.

As for `O/N=C\c1ccc(-c2ccc3ncnc(Nc4ccc(OCc5cccc(F)c5)c(Cl)c4)c3c2)o1`, in the data set with Plasma [1], the Drug metabolism result is “metabolite_detected”.

As for `CS(=O)(=O)CCNCc1ccc(-c2ccc3nc(O)nc(Nc4ccc(O)c(Cl)c4)c3c2)o1`, the Drug uptake in [2] was 3.3%.

As for `Oc1ccc(-c2ccc3ncnc(Nc4ccc(OCc5cccc(F)c5)c(Cl)c4)c3c2)nc1`, the Drug uptake in [2] is 6.3%.

As to `NCc1ccc(-c2ccc3ncnc(Nc4ccc(OCc5cccc(F)c5)c(Cl)c4)c3c2)o1`, the Drug metabolism entry in data set [2] is recorded as “metabolite_detected”.

As to `CS(=O)(=O)CC[n+]1cc([O-])ccc1-c1ccc2ncnc(Nc3ccc(OCc4cccc(F)c4)c(Cl)c3)c2c1`, the Drug metabolism result in data set [2] is reported as “metabolite_detected”.

As for `CS(=O)(=O)CCNCc1ccc(-c2ccc3ncnc(Nc4ccc(O)c(Cl)c4)c3c2)o1`, the Drug uptake in data set [2] worked out at 3.9%.

As to `CS(=O)(=O)CCNCc1ccc(-c2ccc3ncn[14c](Nc4ccc(OCc5cccc(F)c5)c(Cl)c4)c3c2)o1.Cc1ccc(S(=O)(=O)O)cc1.O`, the Drug metabolism entry with Plasma [3] is reported as “metabolite_detected”; in the data set with Plasma [4], “metabolite_detected”; in the data set on Plasma [7], “metabolite_detected”; with Plasma [8], “metabolite_not_detected”; in the data set on Plasma [11], “metabolite_detected”; in [13], “metabolite_detected”. The Drug metabolism result is given as “metabolite_detected” with Plasma [24], “metabolite_detected” in the data set with Plasma [25], “metabolite_not_detected” in the data set with Plasma [28] and “metabolite_detected” with Plasma [33]. In addition, the dose excreted came out at 94.6% in [5]; 1.15% in [6]; 1.16% in [9]; 78.4% in data set [10]; 1.16% in data set [12]; 89.9% in data set [14]. The dose excreted in data set [15] came to 1.16%; in data set [16], 27%; in [17], 1.16%; in data set [18] it was 1.16%; in data set [19] it was 1.3%; in data set [20] it was 93%. The dose excreted in data set [21] was 1%; in data set [22] it was 91.5%; in [23], 74.9%; in [26], 93.6%; in [27] it was 91.4%; in [29] it was 90.8%. Further, the dose excreted in [30] amounted to 45.3%; in data set [32], 10.5%; in data set [34], 91.8%; in [35], 1.16%; in data set [36], 1.01%. Besides, the Drug recovery is 93.1% in the data set on Homo sapiens and more than 90% in the data set on Plasma [31].

On to `O=C(O)c1ccc(-c2ccc3ncnc(Nc4ccc(OCc5cccc(F)c5)c(Cl)c4)c3c2)o1`, for which the Drug metabolism result with Plasma [1] was “metabolite_detected”. In addition, the Drug uptake in data set [2] came to 14%.
